High-throughput results: PubChem, Broad Institute
ARNT-TACC3 inh = disruptors of human ARNT/TACC3 interaction; Q9Y6A5; AlphaScreen His-ARNT PAS-B/GST-TACC3 binding, luminescence; TACC3 fragment carries E629A point mutation; inhibition, % at 9.99 µM; actives 0.66% (n = 390,000);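 active = mean inhibition of replicates at least 50% and at least half of replicates each reaching 50%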;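 note: 0% = complete ARNT plus TACC3 wells and 100% = ARNT alone without TACC3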
CAL PDZ FP-1 = inhibitors of human CAL PDZ peptide binding | AID 602252 | purified CAL PDZ, TMR-peptide fluorescence polarization, 1 h | actives 0.92% (n = 300,000) | inhibition, % at 24.9 µM;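 active = mean inhibition of at least 30% with at least half of replicates also reaching 30%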;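 note: 0% = DMSO neutral control and 100% = excess unlabeled competitor peptide PRC23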
CAL PDZ FP-2 = human CAL PDZ-peptide interaction inhibition; AID 504414; purified CAL PDZ, TMR-peptide fluorescence polarization, 1 h; actives 0.02% (n = 330,000); Q9HD26; inhibition, % at 20 µM;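 active = highest replicate inhibition of at least 40%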;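 note: plate controls were DMSO neutral control wells for no effect and unlabeled competitor peptide control wells for full effect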
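Test system: tagged CAL PDZ domain / Buffer or medium: sodium phosphate/NaCl buffer pH 7.4 with TCEP, IgG, Thesit / Reagent: TMR-labelled reporter peptide T*-PRC34 bound in PDZ groove / Compound dosing: single point, 20 µM / Schedule: 1 h incubation at room temperature before polarization reading / Technique: fluorescence polarization (mP) / Benchmarks: unlabelled peptide, DMSO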
Starred values were filed as active, the others as inactive; nt = no result shown; + = active, no number. An excerpt weighted towards active compounds, which were near 1.2% of everything screened.

SMILES	ARNT-TACC3 inh	CAL PDZ FP-1	CAL PDZ FP-2
CC(=O)Nc1ccc(NC(=O)CCc2nc3ccccc3c(=O)[nH]2)cc1	nt	-36.2	-2.2
COc1ccc(NC(=O)Nc2ccc3c(c2)CC(=O)N([C@@H](C)CO)C[C@@H](C)[C@@H](CN(C)C(=O)Nc2ccc(C(F)(F)F)cc2)O3)cc1	8.2	nt	nt
COCCN1C=C(C(=O)OC)C(c2ccc(OC)c(OC)c2)C(C(=O)OC)=C1	-6.6	-5.9	-2.2
COc1ccc(NS(=O)(=O)c2ccc(OCC(=O)N3CCOCC3)cc2)cc1	-2.2	-3.4	-0.4
CN(C)CC(=O)Nc1ccc2c(c1)[C@H]1C[C@@H](CC(=O)NCCN3CCCCC3)O[C@H](CO)[C@H]1O2	-9.5	nt	nt
CCCNC(=O)N(C)C[C@@H]1Oc2ncc(-c3ccc(F)cc3)cc2C(=O)N([C@@H](C)CO)C[C@@H]1C	-6.7	nt	nt
COc1cccc(NC(=O)CCNS(=O)(=O)c2ccc3c(c2)CC(C)N3C(=O)C2CC2)c1 (stereo not drawn)	8.4	nt	-1.2
COc1ccc(/C(C)=N/NC(=O)c2cc(-c3cccnc3)nc3ccccc23)cc1	nt	-0.7	-3.0
C[C@H](CO)N1C[C@H](C)[C@H](CN(C)S(C)(=O)=O)OCCCC[C@H](C)Oc2ccc(NC(=O)Nc3ccccc3)cc2C1=O	-7.3	nt	nt
Cc1ccc(S(=O)(=O)N(C)C[C@@H]2OCCCC[C@H](C)Oc3ccc(NC(=O)CCC(F)(F)F)cc3C(=O)N([C@@H](C)CO)C[C@H]2C)cc1	2.0	nt	nt
COc1cc(/C=N/NC(=O)/C(=C/c2ccccc2)CCO)ccc1O	-5.3	-2.5	-2.3
COc1ccccc1-n1cc(-c2ccc(C)cc2)[nH]c1=S	-9.5	2.3	1.5
C[C@@H]1CN([C@H](C)CO)C(=O)c2ccccc2-c2ccccc2CO[C@@H]1CN(C)S(=O)(=O)c1ccc(C#N)cc1	2.6	nt	nt
COC(=O)CN1C(=O)NC2(CCCc3ccccc32)C1=O (stereo not drawn)	-10.6	-1.8	-0.2
O=C(COC(=O)C1CC(=O)N(C2CCCCC2)C1)c1ccc(F)cc1 (stereo not drawn)	-3.6	-3.1	0.3
O=C(c1ccccc1)C1N=NCC1c1ccc(Cl)cc1 (stereo not drawn)	-2.1	174.1*	-0.8
COc1cc([N+](=O)[O-])ccc1NC(=O)/C=C\C(=O)O	1.0	-1.0	-1.3
COc1cc2c(cc1OC)CN(C(=O)c1ccc3nc[nH]c3c1)CC2	nt	10.2	-2.8
Cc1c(CC(=O)O)c(=O)oc2c(C)c(OCc3c(F)cccc3Cl)ccc12	-21.8	-6.0	nt
COc1ccccc1NC(=O)N[C@H]1C=C[C@@H](CC(=O)NCc2ccc(Cl)c(Cl)c2)O[C@H]1CO	13.7	nt	nt
C[C@H](CO)N1C[C@H](C)[C@@H](CN(C)Cc2ccccc2)Oc2ncc(-c3cccc(F)c3)cc2C1=O	-2.2	nt	nt
COc1ccc(S(=O)(=O)Nc2cccc3c2O[C@@H](CN(C)C(=O)NC2CCCCC2)[C@@H](C)CN([C@H](C)CO)C3=O)cc1	1.0	nt	nt
Cc1cccc(-n2c(SCC(=O)N3CCCC3)nnc2-c2ccccn2)c1C	nt	2.3	-2.4
Cc1cc(C)cc(-n2ncc3c2CCCC3NC(=O)C2CCC2)c1 (stereo not drawn)	-2.0	52.9*	-0.7
C[C@H](CO)N1C[C@H](C)[C@H](CN(C)C(=O)Nc2ccccc2)Oc2ccc(NC(=O)Nc3ccc(F)cc3)cc2C1=O	-9.4	nt	nt
SMILES	ARNT-TACC3 inh	CAL PDZ FP-1	CAL PDZ FP-2
Cc1cc(=O)oc(C)c1C(=O)NCCc1ccc(F)cc1	3.3	38.9*	nt
CCOC(=O)C1=C(C)N=c2s/c(=C/c3cccc([N+](=O)[O-])c3O)c(=O)n2C1c1ccccc1 (stereo not drawn)	59.9*	-2.4	-0.4
Cc1ccc(F)cc1NC(=O)CCc1c(C)nn(-c2ccc(N3CCCCC3)nn2)c1C	5.4	3.3	-1.8
CNc1ncnc(Sc2nc(N)nc3nc[nH]c23)c1[N+](=O)[O-]	-2.2	-1.0	-0.7
CN(NC(=O)c1ccccc1F)c1ccc([N+](=O)[O-])cn1	-2.3	54.8*	-0.8
Nc1nc(NC(=O)C(Cl)(Cl)Cl)nn1-c1ccccc1	64.4*	2.1	-0.7
O=C(O)c1ccccc1CSc1nnnn1-c1ccccc1	5.8	80.7*	nt
CCOc1cccc(/C=N/NC(=O)c2cc(C3CC3)[nH]n2)c1O	71.4*	-3.3	-3.6
CN(C)c1ccc(NC(=O)Nc2ccc3c(c2)nnn3C)cc1	-4.3	42.6*	-0.6
CCNC(=S)N(CCc1ccc(OC)c(OC)c1)Cc1cc2cc(OC)ccc2[nH]c1=O	-2.2	56.5*	-0.3
O=C(COc1ccc(S(=O)(=O)Nc2ccc(Cl)cc2)cc1)N1CCOCC1	-5.4	99.9*	-0.9
Brc1ccc(CNCC2CCCO2)cc1 (stereo not drawn)	-8.7	-1.7	-0.3
CCCNC(=O)[C@@H]1[C@@H](CO)[C@@H]2Cn3c(ccc(-c4ccc(C(=O)N(C)C)cc4)c3=O)[C@@H]2N1CCC	-7.6	nt	nt
Cc1ccccc1Oc1ncnc2sccc12	-2.7	nt	-0.1
O=C(Cn1cncn1)N/N=C/c1ccccc1O	78.5*	0.3	-2.4
O=C(NCc1ccccc1)c1nc(S(=O)(=O)Cc2ccccc2)ncc1Cl	4.6	+	-0.2
C[C@@H]1CN([C@@H](C)CO)C(=O)c2cc(NS(=O)(=O)c3ccc(F)cc3)ccc2O[C@H]1CN(C)S(=O)(=O)c1ccc(Cl)cc1	-3.1	nt	nt
CCN(C(=O)c1ccc(NC(=O)Cc2ccccc2)cc1)c1ccccc1	-2.3	48.1*	-1.1
CC(C)CC(=O)c1c[nH]c(C(=O)N2CCN(Cc3ccccc3)CC2)c1	-1.1	80.1*	-1.5
CN(C)c1ccc(CNC(=O)C2CCN(S(=O)(=O)c3ccc4c(c3)oc(=O)n4C)CC2)cc1	5.9	1.2	-2.7
COc1ccc(OC)c(C2=NS(=O)(=O)N(C)C(C(=O)Nc3ccc(C(C)=O)cc3)=C2)c1	-1.1	53.8*	0.0
Cc1cccc(S(=O)(=O)N[C@H]2CC[C@@H](CCNS(=O)(=O)c3ccccc3F)O[C@@H]2CO)c1	-21.4	nt	nt
CNS(=O)(=O)c1cc(C(=O)O)ccc1OC	-1.2	-2.1	nt
COc1ccc(NC(=O)N[C@@H]2CC[C@@H](CCn3cc(-c4ccccn4)nn3)O[C@H]2CO)cc1	61.4*	nt	nt
CC1(C)C(=O)Nc2ccccc2N1C(=O)COC(=O)C12CC3CC(CC(O)(C3)C1)C2	3.2	-3.4	-1.6
SMILES	ARNT-TACC3 inh	CAL PDZ FP-1	CAL PDZ FP-2
O=C1NC(=O)/C(=C/c2ccc(N3CCOCC3)o2)N1	-4.5	31.1*	-0.8
COc1cccc(OCc2cc(C(=O)NCC3CCCCC3)no2)c1	-7.0	-4.6	-0.3
COc1ccccc1CNC(=O)C[C@H]1C[C@H]2c3cc(NC(=O)Cc4ccncc4)ccc3O[C@H]2[C@@H](CO)O1	4.8	nt	nt
O=C(C[C@H]1CC[C@H]2[C@@H](COC[C@@H](O)CN2Cc2nccs2)O1)NCc1ccccc1F	3.3	nt	nt
CO[C@H]1CN(C)C(=O)c2ccc(NC(=O)C3CC3)cc2OC[C@@H](C)N(C(=O)c2ccncc2)C[C@H]1C	4.4	nt	nt
CC1(C)Cc2ccccc2C(NNC(=O)c2ccccc2)=N1	-9.9	-2.5	-1.5
O=C(CCS(=O)(=O)c1ccc(F)cc1)Nc1nc(-c2ccccn2)cs1	59.9*	-3.6	-2.3
COc1ccc(C(CNC(=O)c2ccc(NS(=O)(=O)c3ccc(F)c(C)c3)cc2)N2CCCC2)cc1 (stereo not drawn)	3.0	55.4*	-2.7
Cc1cc([N+](=O)[O-])nn1CC(=O)N/N=C/c1ccc(O)cc1O	70.7*	-3.7	-2.3
CCCNC(=O)C[C@@H]1C[C@@H]2c3cc(NS(=O)(=O)c4ccc(OC)cc4)ccc3O[C@@H]2[C@H](CO)O1	-6.8	nt	nt
CC(=O)N/N=C/c1cc(C(C)(C)C)cc(/C=N/NC(C)=O)c1O	62.5*	10.9	-2.1
